{"source": "paper PMC10237409", "about": "(Neuro-Oncology, 2022)", "key": {"orthotopic glioblastoma": {"system": "orthotopic glioblastoma", "settings": "cited from earlier work"}, "glioblastoma": {"system": "glioblastoma", "settings": "cited from earlier work"}, "[1]": {"type": "in vivo", "settings": "human, plasma, oral, 30 mg/day; for AUC(0-t): GM AUC0-24, plasma; for Cmax: GM Cmax; for Tmax: Median tmax (range)", "in_short": "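Patients took 30 mg/day orally on days 1–4 before resection. Plasma was sampled at multiple time points through cycle 1 and at surgery, then assayed by LC-MS/MS (High Assay Range). Cmax, tmax, AUC and t½ came from non-compartmental analysis and were summarised as geometric means.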"}, "[2]": {"type": "in vivo, human", "in_short": "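Patients took 30 mg/day orally on days 1–4, with salvage resection planned 6–24 h after the day 4 dose. Resected tumour (contrast-enhancing and non-enhancing where possible), CSF and time-matched plasma were collected during surgery. Results were summarised as geometric means. Free tissue concentration and unbound partition coefficient were estimated from plasma protein binding and tissue binding.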"}, "CCR1 mRNA": {"system": "CCR1 mRNA", "assay": "CCR1 mRNA in whole blood", "type": "in vivo, human", "settings": "after the fourth preoperative dose, 30 mg/day; mean (SD ± 28.5)", "in_short": "(§1)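 Patients took 30 mg/day orally on days 1–4 before salvage resection. Blood samples for pharmacodynamics were drawn at multiple time points through cycle 1 and at surgery. CCR1 and HEXIM1 expression in blood was measured by RNA-Seq.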"}, "HEXIM1 mRNA": {"system": "HEXIM1 mRNA", "assay": "HEXIM1 mRNA in whole blood", "type": "in vivo, human", "settings": "72–96 h after the first preoperative dose, 30 mg/day", "in_short": "as §1"}, "[3]": {"assay": "Safety: treatment-related adverse events", "type": "in vivo, human", "in_short": "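AEs were coded with MedDRA 24.0 and graded by NCI CTCAE 5.0. They were reported separately for the preoperative period (30 mg/day days 1–4, until maintenance start) and for postoperative maintenance (45 mg/day 4 days on/24 days off per 28-day cycle, onward). Maintenance continued until progression, unacceptable toxicity or consent withdrawal.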"}, "[4]": {"settings": "stated without reference; cited from earlier work"}, "[5]": {"system": "advanced cancers, including high-grade gliomas", "settings": "45 mg/day 4 days on/24 days off per 28-day cycle; cited from earlier work"}, "[6]": {"settings": "postoperative maintenance 45 mg/day 4 days on/24 days off, n = 16"}, "[7]": {"settings": "preoperative 30 mg/day days 1–4, n = 20"}}, "note": "Read-outs that look alike come from different tables or passages of the source."}
{"smiles": "Cc1sc2c(c1C)C(c1ccc(Cl)cc1)=N[C@@H](CC(=O)Nc1ccc(O)cc1)c1nnc(C)n1-2", "note": "[OTX015]", "values": [{"measurement": "Antitumor activity", "setting": "orthotopic glioblastoma", "result": "showed antitumor activity"}, {"measurement": "Penetration of brain tumor tissue", "setting": "orthotopic glioblastoma; markedly lower concentrations in peritumoral and distant brain tissue", "result": "high penetration of brain tumor tissue"}, {"measurement": "Clinical efficacy (study outcome)", "setting": "glioblastoma", "result": "lack of efficacy"}]}
{"smiles": "Cn1cc(-c2cc(S(C)(=O)=O)ccc2OCC2CC2)c2ccccc2c1=O", "note": "[Trotabresib]", "values": [{"measurement": "half-life", "setting": "[1]", "result": 46, "unit": "h"}, {"measurement": "AUC(0-t)", "setting": "[1]; cycle 1 day 1, GM (% GCV)", "result": 5080, "unit": "ng·h/mL"}, {"measurement": "AUC(0-t)", "setting": "[1]; cycle 1 day 4, GM (% GCV)", "result": 11200, "unit": "ng·h/mL"}, {"measurement": "Cmax", "setting": "[1]; cycle 1 day 1, GM (% GCV)", "result": 392, "unit": "ng/mL"}, {"measurement": "Cmax", "setting": "[1]; cycle 1 day 4, GM (% GCV)", "result": 720, "unit": "ng/mL"}, {"measurement": "Tmax", "setting": "[1]; cycle 1 day 1", "result": 1.5, "unit": "h"}, {"measurement": "Tmax", "setting": "[1]; cycle 1 day 4", "result": 1.9, "unit": "h"}, {"measurement": "Plasma concentration at the time of surgery, GM (% GCV)", "setting": "[2]; after 30 mg/day days 1–4, n = 19", "result": 1020, "unit": "nM"}, {"measurement": "GM free (tissue binding-corrected) trotabresib concentration in brain tissue", "setting": "[2]; calculated, n = 20, GM (% GCV)", "result": 0.028, "unit": "µM"}, {"measurement": "CSF concentration, GM (% GCV)", "setting": "[2]; n = 13", "result": 0.14, "unit": "µM"}, {"measurement": "Brain tumor tissue concentration, GM (% GCV)", "setting": "[2]; resected tissue after 30 mg/day days 1–4, n = 20", "result": 0.74, "unit": "µM"}, {"measurement": "Blood levels of CCR1 mRNA, % of baseline levels", "setting": "CCR1 mRNA", "result": 45.8, "unit": "%"}, {"measurement": "Blood levels of HEXIM1 mRNA versus baseline", "setting": "HEXIM1 mRNA", "result": "increased from baseline in all patients"}, {"measurement": "Serious TRAEs", "setting": "[3]; overall study", "result": "No serious TRAEs"}, {"measurement": "Treatment discontinuation due to AEs", "setting": "[3]; overall study", "result": "No patients discontinued treatment due to AEs"}, {"measurement": "Any TRAE, any grade, patients", "setting": "[3]; [6]", "result": 100, "unit": "%"}, {"measurement": "Asthenia, grade 3/4 TRAE, number of patients", "setting": "[3]; [6]", "result": 1, "unit": "patient"}, {"measurement": "Thrombocytopenia, grade 3/4 TRAE, number of patients", "setting": "[3]; [6]", "result": 5, "unit": "patients"}, {"measurement": "Dose reduction due to thrombocytopenia, number of patients", "setting": "[3]; postoperative treatment period, 45 mg/day", "result": 1, "unit": "patient"}, {"measurement": "Dose interruptions due to AEs, number of patients", "setting": "[3]; postoperative treatment period, 45 mg/day, thrombocytopenia in 2, pancreatitis in 1", "result": 3, "unit": "patients"}, {"measurement": "Surgery delayed or canceled due to an AE", "setting": "[3]; preoperative 30 mg/day days 1–4", "result": "No patients"}, {"measurement": "ALT increased, grade 3/4 TRAE, number of patients", "setting": "[3]; [7]", "result": 1, "unit": "patient"}, {"measurement": "Any TRAE, any grade, patients", "setting": "[3]; [7]", "result": 60, "unit": "%"}, {"measurement": "Any TRAE, grade 3/4, patients", "setting": "[3]; [7]", "result": 10, "unit": "%"}, {"measurement": "Lymphopenia, grade 3/4 TRAE, number of patients", "setting": "[3]; [7]", "result": 1, "unit": "patient"}, {"measurement": "Thrombocytopenia, grade 1/2, patients", "setting": "[3]; [7]", "result": 25, "unit": "%"}, {"measurement": "Lipophilicity", "setting": "[4]", "result": "high lipophilicity"}, {"measurement": "Prolonged progression-free survival (PFS) in some patients", "setting": "[5]", "result": "up to 3 years"}]}
